The subject of data set [1] is Liver microsomes. Put plainly: Metabolic stability in human liver microsomes assessed as retention time of parent compound at 50 uM by HPLC-UV analysis. It counts as ADME, Microsome. The method in brief:
(§1)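 Pooled mixed-gender human liver microsomes (0.5 mg/mL protein) were incubated with 2 mM NADPH, 0.5 U/mL G-6-P-DH, 5 mM MgCl₂ and 5 mM G-6-P in 100 mM potassium phosphate pH 7.4. After 3 min preincubation at 37 °C, NADPH was added to start the reaction, which ran 60 min. Samples taken at 0, 15, 30, 45 and 60 min were quenched with ice-cold acetonitrile, then run on reversed-phase C18 HPLC (phosphate pH 6.5/acetonitrile gradient) with UV at 360 nm. Data are mean ± SD of three.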
Background: Microsomes from liver hold many membrane-bound enzymes, among them those of drug oxidation.

Data set [2] deals with T1, CYP2D6 (Homo sapiens, UniProt P10635). Put plainly: Activity at CYP2D6 in human liver microsomes using dextromethorphan as substrate at 25 uM preincubated for 3 mins prior to NADPH addition by HPLC-UV analysis relative to control. To be noted: probe dextromethorphan, read-out: Activity. It counts as ADME, Microsome. In a few lines: (§2)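 Pooled mixed-gender human liver microsomes in 100 mM potassium phosphate (pH 7.4) with 5 mM MgCl₂, probe substrate at its Km-based level, and test compound. Final volume 100 µL. Preincubated 3 min at 37 °C, then started with 2 mM NADPH (final). Metabolite was read by HPLC-UV: 6β-hydroxytestosterone at 254 nm, 4-hydroxytriazolam at 260 nm, dextrorphan at 278 nm. Activity is given as % of control (100%), mean ± SD of three.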

For data set [3], the target named is T2, CYP3A4 (Homo sapiens, UniProt P08684). Put plainly: Activity at CYP3A4 in human liver microsomes using triazolam as substrate at 25 uM preincubated for 3 mins prior to NADPH addition by HPLC-UV analysis relative to control. It counts as ADME, Microsome. To be noted: probe triazolam, read-out: Activity. In a few lines:
as §2

Data set [4] has as its target T2, CYP3A4. Briefly: Activity at CYP3A4 in human liver microsomes using triazolam as substrate at 12.5 uM preincubated for 3 mins prior to NADPH addition by HPLC-UV analysis relative to control. It counts as ADME, Microsome. To be noted: probe triazolam, read-out: Activity. In a few lines: as §2
The target of data set [5] is T2, CYP3A4. Put plainly: Activity at CYP3A4 in human liver microsomes using testosterone as substrate at 25 uM preincubated for 3 mins prior to NADPH addition by HPLC-UV analysis relative to control. It counts as ADME, Microsome. To be noted: probe testosterone, read-out: Activity. The method in brief: as §2
The subject of data set [6] is Human immunodeficiency virus 1. Put plainly: Antiviral activity against Human immunodeficiency virus 1 NL4-3 infected in human MAGI cells after 6 days by beta-galactosidase reporter gene assay. It counts as functional, organism-based. To be noted: Human immunodeficiency virus 1, NL4-3, MAGI, 144 h. The method in brief: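 MAGI cells carrying an LTR-β-galactosidase reporter were infected with HIV-1 in the presence of compound. After 6 days post-infection, cells were lysed and β-galactosidase activity was read by chemiluminescence. Values are means of three determinations.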
On the technique in general: Reporter assays use an easily measured gene product as a stand-in for the process of interest.

Data set [7] deals with Liver microsomes. Briefly: Metabolic stability in human liver microsomes assessed as retention time of metabolite at 50 uM by HPLC-UV analysis. It is filed as ADME, Microsome. The method in brief:
as §1

For data set [8], the target named is T2, CYP3A4. Briefly: Activity at CYP3A4 in human liver microsomes using triazolam as substrate at 50 uM preincubated for 3 mins prior to NADPH addition by HPLC-UV analysis relative to control. It is filed as ADME, Microsome. To be noted: probe triazolam, read-out: Activity. In a few lines: as §2
Data set [9] has as its target T1, CYP2D6. Briefly: Activity at CYP2D6 in human liver microsomes using dextromethorphan as substrate at 50 uM preincubated for 3 mins prior to NADPH addition by HPLC-UV analysis relative to control. It is filed as ADME, Microsome. To be noted: probe dextromethorphan, read-out: Activity. In a few lines:
as §2

Data set [10] in a line: Cytotoxicity against human MAGI cells by MTS assay. It counts as cell-based. For orientation: Tetrazolium dyes change colour on reduction, which living cells bring about.
Data set [11] has as its target T2, CYP3A4. Put plainly: Activity at CYP3A4 in human liver microsomes using testosterone as substrate at 12.5 uM preincubated for 3 mins prior to NADPH addition by HPLC-UV analysis relative to control. It counts as ADME, Microsome. To be noted: probe testosterone, read-out: Activity. In a few lines: as §2
Data set [12] is described as follows: Half life in human liver microsomes at 50 uM preincubated for 3 mins prior to NADPH addition measured after 60 mins by HPLC analysis. It counts as ADME, Microsome. In a few lines: as §1
Data set [13] concerns the target T1, CYP2D6. Briefly: Activity at CYP2D6 in human liver microsomes using dextromethorphan as substrate at 12.5 uM preincubated for 3 mins prior to NADPH addition by HPLC-UV analysis relative to control. To be noted: probe dextromethorphan, read-out: Activity. It is filed as ADME, Microsome. The method in brief:
as §2

Data set [14] has as its target Human immunodeficiency virus type 1 integrase (Human immunodeficiency virus 1) (UniProt Q7ZJM1). Put plainly: (§3) Inhibition of HIV-1 integrase strand transfer activity after 1 hr by ELISA. The method in brief: (§4)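 DNA substrate (20 nM final), serially diluted compound, and recombinant HIV-1 integrase were combined in 20 mM HEPES pH 7.5, 10 mM MgCl₂, 5% PEG, 0.1 mg/mL BSA, 5 mM DTT. The mix was moved to streptavidin plates for 1 h at room temperature, then washed with NaOH/NaCl/EDTA and Tris-EDTA. Detection antibody was applied for 1 h at 37 °C, followed by TMB for 10 min and absorbance at 450 nm.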

Data set [15] concerns the target Human immunodeficiency virus type 1 integrase (Human immunodeficiency virus 1, UniProt Q7ZJM1). The description is as §3. The method in brief:
as §4

The term EC50 denotes the concentration at which the effect is half-maximal. The low end stands for a more potent agent, the high end for a less potent agent. In general, EC90 refers to the point of the concentration-response curve where the effect stands at 90%. A word on the CC50: it is the concentration giving 50% cytotoxicity. The low end stands for greater toxicity to the cells, the high end for lower toxicity to the cells. One may read the half-life as how long it takes for the measured level to halve. Usually IC50 stands for the concentration needed to halve the response being measured. Read a low IC50 as greater potency.

Activity calls are given as the source filed them. The rule behind the calls is not given here.

T2 sequence (P08684 whole entry): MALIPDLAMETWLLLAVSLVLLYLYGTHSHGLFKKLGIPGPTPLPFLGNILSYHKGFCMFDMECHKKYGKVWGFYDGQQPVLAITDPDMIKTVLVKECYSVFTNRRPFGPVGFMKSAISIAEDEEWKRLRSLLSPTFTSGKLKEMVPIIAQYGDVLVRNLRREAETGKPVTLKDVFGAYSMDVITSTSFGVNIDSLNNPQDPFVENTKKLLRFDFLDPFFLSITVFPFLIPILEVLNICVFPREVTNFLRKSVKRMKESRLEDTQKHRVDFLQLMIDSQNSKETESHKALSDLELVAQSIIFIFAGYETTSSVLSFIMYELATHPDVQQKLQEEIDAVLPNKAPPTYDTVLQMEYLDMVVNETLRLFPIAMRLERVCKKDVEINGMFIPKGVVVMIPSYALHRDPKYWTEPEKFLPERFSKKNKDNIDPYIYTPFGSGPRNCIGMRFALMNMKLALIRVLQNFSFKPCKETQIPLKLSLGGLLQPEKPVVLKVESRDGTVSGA
T1 sequence (P10635 whole entry): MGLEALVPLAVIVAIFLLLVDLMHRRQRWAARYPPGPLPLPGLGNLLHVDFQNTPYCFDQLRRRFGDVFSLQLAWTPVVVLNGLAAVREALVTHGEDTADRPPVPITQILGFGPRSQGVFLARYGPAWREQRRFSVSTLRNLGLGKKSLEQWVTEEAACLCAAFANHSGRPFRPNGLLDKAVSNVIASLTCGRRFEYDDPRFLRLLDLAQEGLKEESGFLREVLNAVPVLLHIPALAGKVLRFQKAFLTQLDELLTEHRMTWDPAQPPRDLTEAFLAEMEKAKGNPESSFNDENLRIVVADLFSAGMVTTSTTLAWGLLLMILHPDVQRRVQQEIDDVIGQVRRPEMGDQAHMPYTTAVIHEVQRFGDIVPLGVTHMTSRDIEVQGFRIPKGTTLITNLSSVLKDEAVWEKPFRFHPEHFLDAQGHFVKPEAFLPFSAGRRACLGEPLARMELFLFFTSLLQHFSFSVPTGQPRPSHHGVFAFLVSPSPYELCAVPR
Chain of Human immunodeficiency virus type 1 integrase (Q7ZJM1 whole entry): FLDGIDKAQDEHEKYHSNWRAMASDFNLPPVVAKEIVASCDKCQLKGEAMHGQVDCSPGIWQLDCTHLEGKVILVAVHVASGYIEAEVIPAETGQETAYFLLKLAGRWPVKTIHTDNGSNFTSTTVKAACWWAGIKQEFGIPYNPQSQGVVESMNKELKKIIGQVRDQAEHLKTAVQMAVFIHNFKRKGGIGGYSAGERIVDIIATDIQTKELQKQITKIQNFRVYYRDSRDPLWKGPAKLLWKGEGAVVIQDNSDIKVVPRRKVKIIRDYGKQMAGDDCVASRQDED
Chain of Human immunodeficiency virus type 1 integrase (Human immunodeficiency virus 1) (Q7ZJM1 as listed by the source): as the sequence (Q7ZJM1 whole entry) above

For `O=C(/C=C(\O)c1cc(Cc2ccc(F)cc2F)cn(Cc2ccccc2F)c1=O)C(=O)N[C@H]1CCC[C@@H]1O`, the results for the Retention_time in data set [1] and in [7] were 10.48 min and 9.1 min, respectively. For the same molecule, the values for the activity at 25 µM in data set [2], in data set [3] and in [5] were 87%, 98% and 97%, respectively. Further, the activity at 12.5 µM was found to be 124% in [4], 109% in data set [11] and 86% in data set [13]. In data set [6], this molecule had a half-maximal effective concentration (EC50) of 25.1 nM. In data set [6], this molecule displayed an EC90 of 415 nM. Further, the activity at 50 µM in [8] came to 100%; in [9] it was 87%. The molecule also registered a CC50 in data set [10] of 40400 nM. In data set [12], the half-life at 50 µM is 2 h.

For `O=C(/C=C(\O)c1cc(Cc2ccc(F)cc2F)cn(Cc2ccccc2F)c1=O)C(=O)N[C@@H]1CCC[C@@H]1O` (racemic), the inhibition entry in data set [14] is “inactive”.

In data set [6], `O=C(/C=C(\O)c1cc(Cc2ccc(F)cc2F)cn(Cc2ccccc2F)c1=O)C(=O)N[C@@H]1CCC[C@H]1O` came in with an EC50 of 42.2 nM and an EC90 of 871 nM. Further, half-maximal cytotoxicity in data set [10] (CC50) was put at 137000 nM.

As for `O=C(/C=C(\O)c1cc(Cc2ccc(F)cc2F)cn(Cc2ccccc2F)c1=O)C(=O)N[C@@H]1CCC[C@H]1O` (racemic), the IC50 in data set [15] is 48 nM.

For the origin of these results see ChEMBL document CHEMBL2401701, “Notable difference in anti-HIV activity of integrase inhibitors as a consequence of geometric and enantiomeric configurations” (Bioorg Med Chem Lett, 2013).
